# GSK3 alpha inh: blockers of GSK3A enzyme activity – biochemical, luminescence, cell-free homogeneous, HTS, primary screen; GSK-3 alpha kinase, ADP-Glo luminescence, 60 min; inhibition, % at 10 µM; hit rate 0.1% among 320,000;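 active = more than half of replicates show inhibition above 20%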;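 note: GST-tagged GSK-3 alpha with peptide substrate and 25 µM ATP; 0% = DMSO neutral wells and 100% = GW8510 positive control wells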
# Target sequence (P49840 whole entry, looked up): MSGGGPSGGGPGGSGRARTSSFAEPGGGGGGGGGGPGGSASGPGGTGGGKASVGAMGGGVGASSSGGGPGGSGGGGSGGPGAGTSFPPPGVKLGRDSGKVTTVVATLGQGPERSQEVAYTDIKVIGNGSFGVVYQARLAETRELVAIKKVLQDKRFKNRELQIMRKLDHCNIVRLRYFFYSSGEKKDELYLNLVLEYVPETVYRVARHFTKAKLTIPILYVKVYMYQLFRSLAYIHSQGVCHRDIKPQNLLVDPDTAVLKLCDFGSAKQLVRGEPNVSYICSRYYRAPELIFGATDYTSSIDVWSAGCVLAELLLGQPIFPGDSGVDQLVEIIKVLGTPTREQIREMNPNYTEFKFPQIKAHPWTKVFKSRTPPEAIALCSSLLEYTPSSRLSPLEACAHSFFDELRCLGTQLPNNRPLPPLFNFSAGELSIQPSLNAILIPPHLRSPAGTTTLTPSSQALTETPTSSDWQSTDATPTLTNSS
# Dyrk1A ADPGlo: rat Dyrk1A kinase inhibitors, primary screen, biochemical, single point, plate reader; Dual specificity tyrosine-phosphorylation-regulated kinase 1A (Rattus norvegicus), Q63470; ADP-Glo luminescence, NFATc1 peptide; inhibition, % at 12.5 µM; AID 504441, 2011; hit rate 0.43% among 310,000; in the data active = inhibition above about 50%;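 note: plate controls were vehicle with enzyme for no effect and no enzyme for full effect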
# STK33 kinase inh: inhibitors of purified STK33 kinase, primary screen, biochemical, ADP-Glo luminescence, homogeneous, cell-free. inhibition, % at 10 µM. MBP phosphorylation. hit rate 0.073% among 320,000. Serine/threonine-protein kinase 33 (Homo sapiens), Q9BYT3. AID 2661, 2010;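 active = inhibition at or above 25%, using the most active replicate where run in duplicate; inactive = inhibition below 25%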
# GSK3beta inhib: human GSK3beta kinase inhibitors, primary screen, biochemical, cell-free homogeneous, HTS | Glycogen synthase kinase-3 beta (Homo sapiens), P49841 | GST-GSK3beta kinase, ADP-Glo luminescence, 60 min; stronger effect = lower value | activity score (negative = inhibition), % at 10 µM | hit rate 0.038% among 300,000;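 active = more than half of replicate wells score below -50%, meaning over 50% inhibition versus plate controls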;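 note: 0% = median DMSO wells and -100% = median GW8510 positive control wells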
#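 Assay system: GST-fused GSK3beta enzyme, cell-free / Medium: Tris pH 7.5 buffer with MgCl2, DTT, BSA, heparin / Also added: peptide substrate plus 25 µM ATP (final) / Compound: 10 µM single point / Timing: kinase reaction with compound 60 min at room temperature / Detection: ADP-Glo luminescence / Benchmarks: DMSO neutral wells and GW8510 at 20 µM as positive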
# Dyrk1A artifact: ADP-Glo luciferase interference without Dyrk1A, dose response, artefact control for Dyrk1A inhibitor project, biochemical, luminescence, cherry-pick, set 02. shares compounds with Dyrk1A ADPGlo. ADP-Glo luciferase artifact assay, no Dyrk1A. AC50, µM (highest dose often 12 µM), without a hit: at the highest dose activity change, negative = inhibition. 1,300 tested, under 10 active. AID 588348, 2011;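 active = fitted half-maximal dose AC50 no more than ten times the top valid tested dose, with luminescence dropping as dose rises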
# The depositor's hits bear a star; . = no result given. The entries come from a sample that favours hits as a whole.
SMILES,GSK3 alpha inh,Dyrk1A ADPGlo,STK33 kinase inh,GSK3beta inhib,Dyrk1A artifact
O=C(Nc1cccc(Cl)c1)c1nc[nH]c1C(=O)N1CCN(c2ccccc2)CC1,-3.8,4.6,-2.9,.,.
NS(=O)(=O)c1ccc(NC(=O)c2ccc(S(=O)(=O)N3CCCCCC3)cc2)cc1,1.5,.,-0.2,.,.
CC(NC(=O)COC(=O)c1ccc([N+](=O)[O-])s1)c1ccccc1 (stereo not drawn),-1.0,55.9*,-1.7,-0.5,7.9%
CSC1=NSC2=NC(=O)/C(=C/c3coc4ccc(O)cc4c3=O)C(=N)N12,16.4,86.9*,8.2,-7.9,11.9%
CC(C)(C)OC(=O)N1CCCC(C(=O)Nc2cccc(C(=O)NCCCCc3ccccc3)c2)C1 (stereo not drawn),.,2.6,.,.,.
Cc1ccc(CN2C(=O)CCC2C(=O)NCCc2ccccc2)cc1 (stereo not drawn),-1.2,-0.6,-1.9,2.6,.
O=C(NCCSCc1ccco1)c1ccc(=O)[nH]c1,-3.5,-4.1,-1.9,-0.2,.
Cc1nc2c(c3c1[nH]c1ccccc13)C(=O)CC(C)(C)C2,29.0,85.0*,9.9,-5.5,9.9%
O=C(c1ccc2c(c1)OCCCO2)N1CCCCC1,1.0,59.2*,-0.8,1.5,6.6%
CCOc1ccccc1/C=N/NC(=O)c1nnn(-c2nonc2N)c1CN1CCCC1,109.1*,3.2,1.1,-85.7*,.
Cc1occc1C(=O)NNC(=O)CN1C(=O)NC(C)(c2ccccc2)C1=O (stereo not drawn),0.1,6.3,.,-3.3,.
Cc1ccc(/C=c2\sc3n(c2=O)CN(c2ccc(Br)cc2)CN=3)o1,0.8,62.4*,-0.4,-7.5,8.7%
COc1cc2c(ccc3cc(OC)c(OC)c(O)c32)cc1O,38.2,93.6*,34.9*,0.0,6.0%
COc1ccccc1CNCc1cccc(Oc2ccccc2)c1,1.1,.,-1.3,-3.4,.
O=C(Nc1cccc(-c2nn[nH]n2)c1)c1ccc(Br)s1,14.1,92.0*,21.4,-8.9,9.8%
O=C(c1nc2ccccn2c1CNCCn1ccc2ccccc21)N1CCOCC1,-0.4,1.0,-1.6,2.1,.
CN1CCN(c2ccc(NC(=O)c3ccc(-c4ccc(Cl)cc4)o3)cc2)CC1,1.6,8.9,-0.3,-6.7,.
CCOC(=O)C(Cc1ccc(O)cc1)NC(=O)CCc1c[nH]c2ccccc12 (stereo not drawn),-2.5,51.0*,-0.8,-0.5,12.4%
Brc1ccccc1C1=Nn2c(nnc2-c2ccccc2)SC1,4.1,73.2*,0.2,0.8,8.4%
Oc1ccc(NC(=S)N=Nc2c(O)[nH]c3ccc(Br)cc23)cc1,.,51.0*,.,-3.5,9.7%
O=[N+]([O-])c1cc([N+](=O)[O-])c2oc(-c3ccccc3)c(Br)c2c1O,.,76.0*,.,0.5,9.4%
C=CCNc1nc2ccccc2nc1NS(=O)(=O)c1ccc(OC)cc1,-4.5,0.9,-1.4,-2.5,.
